pIC50: −log10 of the molar value.

A short description of the assay: Inhibition of ACE. The method, boiled down: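 Enzyme source: rabbit lung acetone powder, extracted by soaking in 100 mM borate buffer, then ultracentrifuged. Extract preincubated 5 min with a range of inhibitor concentrations. Reaction started with a 1 mM solution of chromogenic substrate FAPGG. Initial hydrolysis rate followed continuously as absorbance change at 340 nm over time. IC50 from triplicate measurements fitted to a sigmoidal dose-response curve. Captopril run in parallel as benchmark.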
Take `CC[C@@H](C)[C@H](N)C(=O)N[C@@H](Cc1ccc(O)cc1)C(=O)N[C@@H](Cc1ccc(O)cc1)C(=O)O`: the pIC50 (usually the IC50 on a negative log10 scale, so that one unit is a factor of ten) was 3.63. For the compound `CC[C@@H](C)[C@H](N)C(=O)N[C@@H](Cc1ccc(O)cc1)C(=O)N[C@H](Cc1ccc(O)cc1)C(=O)O`, the pIC50 is < 3.00. Regarding `CC[C@@H](C)[C@H](NC(C)=O)C(=O)N[C@@H](Cc1ccc(O)cc1)C(=O)N[C@@H](Cc1ccc(O)cc1)C(=O)O`, the pIC50 is 4.68. Turning to `CC[C@@H](C)[C@H](N)C(=O)N[C@@H](Cc1ccc(O)cc1)C(=O)N[C@@H](Cc1ccc(O)cc1)P(=O)(O)O`, the pIC50 was 6.63. As for `CC[C@@H](C)[C@H](NC(C)=O)C(=O)N[C@@H](Cc1ccc(O)cc1)C(=O)N[C@H](Cc1ccc(O)cc1)C(=O)O`, the figure is 2.70. The value for `CCOP(=O)(OCC)[C@H](Cc1ccc(O)cc1)NC(=O)[C@H](Cc1ccc(O)cc1)NC(=O)[C@@H](NC(C)=O)[C@H](C)CC` was 3.42. The value for `CC[C@@H](C)[C@H](NC(C)=O)C(=O)N[C@@H](Cc1ccc(O)cc1)C(=O)N[C@H](Cc1ccc(O)cc1)P(=O)(O)O` was 6.86; that for `CC[C@@H](C)[C@H](NC(C)=O)C(=O)N[C@@H](Cc1ccc(O)cc1)C(=O)N[C@@H](Cc1ccc(O)cc1)P(=O)(O)O` was 7.84. The compound `CC[C@@H](C)[C@H](N)C(=O)N[C@@H](Cc1ccc(O)cc1)C(=O)N[C@H](Cc1ccc(O)cc1)P(=O)(O)O` had a pIC50 of 4.26. The value for `C[C@H](CS)C(=O)N1CCC[C@H]1C(=O)O` [CAPTOPRIL] was 8.11.

Source of the values: ChEMBL document CHEMBL1142429, “Identification of ACE pharmacophore in the phosphonopeptide metabolite K-26” (Bioorg Med Chem Lett, 2008).
